As a reminder, the pIC50 is the IC50 on a negative log10 scale, so that one unit is a factor of ten. High values mean a low IC50, low ones a high IC50.

pIC50: −log10 of the molar value. Calls of active or inactive are those of the source. The calls are words filed in the database; no cut-off is given here.

Target in one test: not listed separately
Description: (§1) Inhibition of Saccharomyces sp. alpha-glucosidase. A digest of the protocol:
(§2)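 Read spectrophotometrically at pH 6.9 and 37 °C in 50 mM sodium phosphate buffer with 100 mM NaCl. Substrate was 0.5 mM p-nitrophenyl α-D-glucopyranoside, and enzyme was 250 m units/mL. The rise in absorbance at 400 nm from PNP-G hydrolysis was followed continuously. 1-Deoxynojirimycin (0.425 mM) and acarbose (0.78 mM) served as positive controls. Modified from Oki et al.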
`C=C1[C@H](OC(C)=O)C[C@]2(C)CC[C@]3(C)[C@H](CC[C@@H]4[C@@]5(C)CC[C@H](OC(C)=O)C(C)(C)[C@@H]5CC[C@]43C)[C@H]2[C@H]1C` gave a pIC50 of 5.00.

In turn, `C[C@H]1C(=O)CC[C@@H]2[C@]1(C)CC[C@H]1[C@@]2(C)CC[C@@]2(C)[C@@H]3CC(C)(C)CC[C@]3(C)CC[C@]12C` [FRIEDELINE] showed a pIC50 of 3.49. This pIC50 is 1.51 log units lower than that of the compound before.

As for `OC[C@H]1NC[C@H](O)[C@@H](O)[C@@H]1O` [DUVOGLUSTAT], the negative logarithm of the IC50 (pIC50) is 3.37.

The compound `C=C1[C@H](O)C[C@]2(C)CC[C@]3(C)[C@H](CC[C@@H]4[C@@]5(C)CC[C@H](O)C(C)(C)[C@@H]5CC[C@]43C)[C@H]2[C@H]1C` showed a pIC50 of 4.28.

Consider `COc1cc(C(=O)O)ccc1O` [VANILLIC ACID], for which the negative-log IC50 (pIC50) is 4.16. The pIC50 values of the last two compounds are within 0.2 log units of each other.

The test system of another test is Saccharomyces sp. Described as §1. A digest of the protocol: as §2
As to `CC[C@H](/C=C/[C@@H](C)[C@H]1CC[C@H]2[C@@H]3CC=C4C[C@@H](O)CC[C@]4(C)[C@H]3CC[C@]12C)C(C)C`, the result was inactive.

In the case of `CO[C@H]1O[C@H](CO)[C@H](O)[C@H](O)[C@H]1O`, the result was inactive.

`C=C(C)[C@@H]1CC[C@]2(C)CC[C@]3(C)[C@H](CC[C@@H]4[C@@]5(C)CC[C@H](O)C(C)(C)[C@@H]5CC[C@]43C)[C@@H]12`: the outcome was inactive.

As to `O=c1ccc2cc(O)c(O)cc2o1`, the result was inactive.

In the case of `C=C(C)[C@@H]1CC[C@]2(C=O)CC[C@]3(C)[C@H](CC[C@@H]4[C@@]5(C)CC[C@H](O)C(C)(C)[C@@H]5CC[C@]43C)[C@@H]12`, the result was inactive.

Turning to `CC[C@H](CC[C@@H](C)[C@H]1CC[C@H]2[C@@H]3CC=C4C[C@@H](O)CC[C@]4(C)[C@H]3CC[C@]12C)C(C)C`, the outcome was inactive.

For `C=C(C)[C@@H]1CC[C@]2(CO)CC[C@]3(C)[C@H](CC[C@@H]4[C@@]5(C)CC[C@H](O)C(C)(C)[C@@H]5CC[C@]43C)[C@@H]12`, the result was inactive.

With `C=C(C)[C@@H]1CC[C@]2(C(=O)O)CC[C@]3(C)[C@H](CC[C@@H]4[C@@]5(C)CC[C@H](O)C(C)(C)[C@@H]5CC[C@]43C)[C@@H]12`, the result was inactive.

With `COc1cc(C(=O)O)cc(OC)c1O`, the outcome was inactive.

Turning to `C=C1[C@@H]2CC[C@@]3(C)[C@@H](c4ccoc4)OC(=O)C[C@@]13O[C@H]1CC(=O)C(C)(C)[C@H](C(O)C(=O)OC)[C@]12C` (stereo not given in full), the outcome was inactive.
